Key:
[1] = target: IMP-28; assay: MBL enzyme inhibition assay, fluorescent cephalosporin substrate FC5; type: biochemical; settings: read-out: IC50 against IMP-28; 60 pM IMP-28, 1 μM ZnSO4; mean ± SD
Procedure, shortened: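 Recombinant C-terminal His-tagged IMP-28 (pET28b construct). Serial dilutions of test compound were made in 50 mM HEPES pH 7.2 with 0.01% Triton X-100 and 1 μM ZnSO4. Enzyme (60 pM) was preincubated with compound for 15 min at 25 °C. FC536 (16 μM) was added and fluorescence (ex 380/em 460 nm) read immediately over 30–40 cycles. IC50 was curve-fitted from initial velocities versus inhibitor concentration.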

[2] = target: VIM-2 (Escherichia coli, UniProt Q5U7L7); assay: MBL enzyme inhibition assay, fluorescent cephalosporin substrate FC5; type: biochemical
Procedure, shortened: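 VIM-2 was expressed from a donated plasmid construct and purified. Test compound was serially diluted in 50 mM HEPES pH 7.2 containing 0.01% Triton X-100 and 1 μM ZnSO4, then preincubated for 15 min at 25 °C with 100 pM enzyme. Fluorescent cephalosporin FC536 (0.5 μM) was added and fluorescence (λex 380, λem 460 nm) followed over 30–40 scans. IC50 was fitted from initial rates against concentration.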

[3] = test system: panel of carbapenem-resistant clinical isolates of Gram-negative bacteria; assay: Single concentration synergy assay, summary over the panel; type: cell-based; settings: for Reduction of MIC of Meropenem, in most cases: inhibitor at 32 μg/mL, strains expressing IMP-type enzymes
Procedure, shortened: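 CLSI broth microdilution. Isolates grown overnight on blood agar at 37 °C, then in TSB at 37 °C with shaking to OD600 0.5, and diluted in Mueller-Hinton broth. Meropenem serially diluted in MHB with test compound at a fixed 32 μg/mL final. Incubated 37 °C with shaking for 16–20 h. MIC is the lowest concentration with no visible growth, as the median of triplicates.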

[4] = test system: E. coli RC0089 (clinical NDM-1 positive isolate); assay: OD600 checkerboard assay with Meropenem; type: cell-based; settings: E. coli expressing NDM-1
[5] = target: NDM-1 (Klebsiella pneumoniae, UniProt C7C422); assay: MBL enzyme inhibition assay, fluorescent cephalosporin substrate FC5; type: biochemical
NDM-1, sequence (C7C422 29-270, looked up, species assumed): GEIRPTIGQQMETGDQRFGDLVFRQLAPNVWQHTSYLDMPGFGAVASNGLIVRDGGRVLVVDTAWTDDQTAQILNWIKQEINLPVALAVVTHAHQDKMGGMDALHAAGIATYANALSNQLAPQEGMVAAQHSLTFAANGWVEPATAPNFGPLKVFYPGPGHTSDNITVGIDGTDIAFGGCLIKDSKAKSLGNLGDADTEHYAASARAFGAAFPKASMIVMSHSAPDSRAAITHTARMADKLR

Compound	IC50 [1]	IC50 [2]	Synergy with Meropenem against strains expressing serine-carbapenemases ([3]; KPC-2 and OXA-48)	Antibacterial activity of the inhibitor alone ([3]; highest tested concentration 256 μg/mL)	Reduction of MIC of Meropenem, in most cases [3]	Relationship with Meropenem in checkerboard (in words) [4]	IC50 [5]	Effect of zinc sulfate concentration on IC50 against NDM-1 ([5]; zinc sulfate 0.1 to 20 μM)
O=C(O)CN(CC(=O)O)CC(=O)O [compound 3, Nitrilotriacetic acid]	112 ± 3 µM	~2.4 µM	complete lack of synergy	no antibacterial activity	≤ 4 fold	strong synergistic relationship	–	–
O=C(O)c1cccc(C(=O)O)n1 [DPA, 2,6-Dipicolinic acid, reference compound]	17 ± 1 µM	2.9 ± 0.5 µM	–	–	≤ 4 fold	–	3.8 ± 0.04 µM	zinc-dependent effect

From publication PMC7296533 (ACS Infectious Diseases, 2020)
